Results from different studies.
Each line is one published result; the experiments were not run side by side.

CC(=O)Oc1ccc(/C=N/NC(=O)c2ccc(Nc3cc(C)nc4c(O)cccc34)cc2)cc1  inhibition (SMMC-7721; cell growth or viability, MTT; 20 µM): 14.1%
C/C(=N\O)c1ccc(-c2cccc(O)c2)c(Cl)c1O  viability (NCI-H1299; cell growth or viability, MTT; 30 µM, 48 h): 22%
N#C[Se]CC1Cc2ccc(Oc3ccccc3)cc2O1 (racemic)  CC50 (Vero; cell growth or viability; 72 h): > 20 µM
O=C(/C=C(O)/C=C/c1cccnc1)/C=C/c1c[nH]c2ccccc12  IC50 (CHO-K1; cell growth or viability, MTT; 72 h): 9.2 µM
Cc1cc(=O)n(C)c2cc(N3C(=O)CC[C@H](NS(=O)(=O)CC(C)C)[C@H]3c3ccc(Cl)cc3)ccc12  EC50 (HL-60; cell growth or viability; 7 days): 5030 nM
N#CSCCOc1ccccc1Oc1ccccc1  CC50 (Vero; cell growth or viability; 72 h): > 20 µM
C=C(F)C(=O)N1CCN(c2nc(OC[C@@H]3CCCN3C)nc3c2CCN(c2cccc4cccc(Cl)c24)C3)C[C@@H]1CC#N  GI50 (NCI-H1437; cell growth or viability, resazurin; 72 h): 3.68 µM
Cc1cc(Nc2ccc(C(=O)N/N=C/c3cc4ccccc4[nH]3)cc2)c2cccc(O)c2n1  inhibition (SMMC-7721; cell growth or viability, MTT; 20 µM): 54.3%
N[C@@H]1CCCN(c2c(/C=C3\SC(=O)NC3=O)cccc2-c2ccccc2)C1  GI50 (U-266; cell growth or viability, thymidine uptake): 4.27 µM
COc1cc(/C=C/C(=O)/C=C(O)/C=C/c2cccnc2)ccc1O  IC50 (CHO-K1; cell growth or viability, MTT; 72 h): 21.4 µM
Oc1ccc(Br)cc1-c1nc2ccccc2[nH]1  IC50 (human Rhabdomyosarcoma cell; cell growth or viability, MTT; 48 h): 7.25 µM
C/C(=N\O)c1ccc(-c2ccc(C#N)cc2)c(Cl)c1O  viability (NCI-H1299; cell growth or viability, MTT; 30 µM, 48 h): 75%
Cc1cc(Nc2ncc(Cl)c(Nc3ccccc3S(=O)(=O)C(C)C)n2)c(OC(C)C)cc1C1CCNCC1  inhibition (NCI-H3122; cell growth or viability, MTT; 0.0032 µg/mL, 72 h): 10.3%
C/C(=N\O)c1ccc(-c2ccc(O)c(Cl)c2)c(Cl)c1O  viability (NCI-H1299; cell growth or viability, MTT; 30 µM, 48 h): 80%
O=C(/C=C(O)/C=C/c1ccncc1)/C=C/c1c[nH]c2ccccc12  IC50 (CHO-K1; cell growth or viability, SRB; 72 h): 66.3 µM
O=C1CCC(N2C(=O)c3ccc(NS(=O)(=O)c4ccccc4OC(F)(F)F)cc3C2=O)C(=O)N1 (stereo not drawn)  EC50 (MHHCALL4; cell growth or viability, ATP luminescence): 0.0425 nM
COc1ccc(-c2ccc(-c3ccc(C(=N)N)nc3)s2)cc1  GI50 (M14; cell growth or viability, SRB): 1.8 µM
C/C(=N\O)c1ccc(-c2ccc(F)cc2)c(Cl)c1O  viability (NCI-H1299; cell growth or viability, MTT; 30 µM, 48 h): 69%
FC(F)(F)[Se]CCOc1cccc(Oc2ccccc2)c1  CC50 (Vero; cell growth or viability; 72 h): > 20 µM
CN(C)c1ccc(-c2nc3ccccc3[nH]2)cc1  IC50 (human Rhabdomyosarcoma cell; cell growth or viability, MTT; 48 h): 50.5 µM
Cc1cc(Nc2ccc(C(=O)N/N=C/c3cccc(Oc4ccccc4)c3)cc2)c2cccc(O)c2n1  inhibition (SMMC-7721; cell growth or viability, MTT; 20 µM): 37.6%
C=CC(=O)N1CCN(c2nc(=O)n(-c3c(C)ccnc3C(C)C)c3nc(-c4c(O)cccc4F)c(F)cc23)[C@@H](C)C1  GI50 (NCI-H1437; cell growth or viability, resazurin; 72 h): > 10 µM
COc1ccc(-c2nc3ccc(C)cc3[nH]2)cc1OC  IC50 (human Rhabdomyosarcoma cell; cell growth or viability, MTT; 48 h): > 100 µM
Cc1cc(Nc2ccc(C(=O)N/N=C/c3nc4ccccc4[nH]3)cc2)c2cccc(O)c2n1  inhibition (SMMC-7721; cell growth or viability, MTT; 20 µM): 28.3%
Clc1ccc(-c2nc3ccccc3[nH]2)c(Cl)c1  IC50 (human Rhabdomyosarcoma cell; cell growth or viability, MTT; 48 h): 35 µM
Cc1cc(Nc2ccc(C(=O)N/N=C/c3cccs3)cc2)c2cccc(O)c2n1  inhibition (SMMC-7721; cell growth or viability, MTT; 20 µM): 40.7%
Clc1ccc(-c2nc3ccccc3[nH]2)cc1  IC50 (human Rhabdomyosarcoma cell; cell growth or viability, MTT; 48 h): > 100 µM
CCC[C@@H]1CNC(=O)C(=O)N1C[C@@H]1CCCN1C[C@H](Cc1ccc(O)cc1)N1C[C@@H](Cc2ccc(O)cc2)N(CC(CC)c2ccccc2)C(=O)C1=O (stereo partly drawn)  inhibition (CHO-K1; cell growth or viability, ATP luminescence; 100 µM): 0%
COc1cc(Nc2nccc(-c3cnn4nc(OC)ccc34)n2)cc(C(F)(F)F)c1  IC50 (NCI-H1437; cell growth or viability, ATP luminescence): 0.75 µM
O=C(/C=C(O)/C=C/c1ccc[nH]1)/C=C/c1c[nH]c2ccccc12  IC50 (CHO-K1; cell growth or viability, MTT; 72 h): 11 µM
Cc1cccc(/C=N/NC(=O)c2ccc(Nc3cc(C)nc4c(O)cccc34)cc2)n1  inhibition (SMMC-7721; cell growth or viability, MTT; 20 µM): 19.9%
Cc1ccc2nc(-c3ccc4c(c3)OCO4)[nH]c2c1  IC50 (human Rhabdomyosarcoma cell; cell growth or viability, MTT; 48 h): > 100 µM
C[C@@H](Oc1cc(-c2cnn(C3CCNCC3)c2)cnc1N)c1c(Cl)ccc(F)c1Cl  inhibition (NCI-H3122; cell growth or viability, MTT; 0.008 µg/mL, 72 h): 18.1%
C/C(=N\O)c1ccc(-c2ccc(O)c(C)c2)c(Cl)c1O  viability (NCI-H1299; cell growth or viability, MTT; 30 µM, 48 h): 62%
Clc1ccccc1-c1nc2ccccc2[nH]1  IC50 (human Rhabdomyosarcoma cell; cell growth or viability, MTT; 48 h): 42.4 µM
COC(=O)c1ccc2c(c1)NC(=O)/C2=C(\Nc1ccc(N(C)C(=O)CN2CCN(C)CC2)cc1)c1ccccc1  inhibition (L929; cell growth or viability, MTT; 10 µM, 24 h): < 50%
COc1cc(/C=C/c2cc(/C=C/c3cccnc3)[nH]n2)ccc1O  IC50 (CHO-K1; cell growth or viability, SRB; 72 h): 13.6 µM
CC(=O)c1cccc(N=Nc2c(C(=O)O)cc(O)c(O)c2O)c1  inhibition (RAW264.7; IL-6 release, inhibitor, ELISA; 10 µM, LPS-stimulated): 43%
Cc1cc(Nc2ccc(C(=O)N/N=C/c3ccc(N(C)C)cc3)cc2)c2cccc(O)c2n1  inhibition (SMMC-7721; cell growth or viability, MTT; 20 µM): 33.6%
COc1cc(/C=C/c2cc(/C=C/c3ccncc3)[nH]n2)ccc1O  IC50 (CHO-K1; cell growth or viability, MTT; 72 h): 32.2 µM
Cc1cc(Nc2ccc(C(=O)N/N=C/c3ccncc3)cc2)c2cccc(O)c2n1  inhibition (SMMC-7721; cell growth or viability, MTT; 20 µM): 17.1%
Cc1ccc2nc(-c3ccc(Cl)c(Cl)c3)n(Cc3ccccc3)c2c1  IC50 (human Rhabdomyosarcoma cell; cell growth or viability, MTT): 78.9 µM
